# NALP1 inh = inhibitors of NALP1 inflammasome in yeast. S. cerevisiae NALP1/ASC/caspase-1 growth, X-gal OD620, 72 h. inhibition, % at 10 µM. 280,000 compounds, 0.61% hits. AID 2071; in the data active = inhibition mostly above about 24%, no sharp cut-off; inactive = mostly below about 32%
# MC4R antag cAMP = human MC4R antagonism in cAMP assay; MC4R-expressing cells, MTII-stimulated cAMP, LANCE TR-FRET; 360,000 compounds, 0.48% hits; inhibition, % at 6.5 µM; P32245;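 active = inhibition above its plate's cutoff, the mean of tested wells on that plate plus 3 SD, cut at about 29% in these data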
# Target sequence (P32245 whole entry, looked up): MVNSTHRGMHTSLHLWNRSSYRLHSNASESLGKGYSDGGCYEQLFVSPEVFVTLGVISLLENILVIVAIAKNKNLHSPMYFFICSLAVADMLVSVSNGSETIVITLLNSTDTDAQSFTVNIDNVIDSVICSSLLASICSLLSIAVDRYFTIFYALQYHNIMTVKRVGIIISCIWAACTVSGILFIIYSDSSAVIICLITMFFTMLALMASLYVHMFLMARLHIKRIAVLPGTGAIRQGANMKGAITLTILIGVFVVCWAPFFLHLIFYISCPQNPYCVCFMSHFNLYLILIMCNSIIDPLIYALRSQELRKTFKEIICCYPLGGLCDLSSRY
#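 System: U2OS-MC4R stable cell line; Technique: Eu-cAMP/anti-cAMP TR-FRET, emission 671 nm; Repeats: single well per compound; Also added: Melanotan II; Dosing: one concentration, 6.5 µM nominal; Schedule: 30-min compound, 1-h challenge, 1-h detection, room temperature.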
# NALP3 yeast inh = inhibitors of NALP3 inflammasome in yeast; 330,000 compounds, 0.39% hits; Yeast reconstituted NLRP3/ASC/caspase-1, beta-gal luminescence, 24 h; inhibition, % at 10 µM;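 active = inhibition of 50% or more; inactive = inhibition below 50%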
# MC4R ag barr = human MC4R agonism via beta-arrestin; U2OS MC4R beta-arrestin complementation, luminescence; percent of melanotan II response, DMSO zero; activation, % at 8.9 µM; 360,000 compounds, 0.98% hits; AID 540308;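 active = activation above a per-plate cutoff, the mean activation of sample wells on that plate plus 3 SD, cut at about 8% in these data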
# A1 inh = inhibitors of the anti-apoptotic protein A1, read as caspase activation; MEF A1-2A-BIM cells, Caspase-Glo 3/7 luminescence, 3 h; percent of clofoctol response, vehicle zero; caspase activation, % (test concentration not listed); 330,000 compounds, 0.066% hits;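 active = over half of replicate activation scores above 10%, or exactly half above 10 with the replicate mean above 10; inconclusive = replicate mean below 10 yet half the replicates above 10; inactive = over half of replicates below 10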
# Tb MetRS inh = blocks T. brucei methionyl-tRNA synthetase activity | 360,000 compounds, 0.4% hits | inhibition, % at 11.9 µM | purified T. brucei MetRS, ATP depletion, Kinase-Glo luminescence;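 active = inhibition above a per-plate cutoff of the control wells' mean inhibition plus 3 SD, cut at about 5.5% in these data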
#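 Material – parasite MetRS enzyme · Medium – HEPES-MgCl2-KCl buffer plus DTT, spermine, BSA, pyrophosphatase · Reagent – ATP, methionine and E. coli bulk tRNA substrates · Times – 15 min enzyme-compound preincubation, 2 h reaction, 10 min detection, 25 °C · Measured by – luminescence of leftover ATP · Evaluation – percent inhibition relative to median high and low control wells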
# A number is an active result; – = inactive; ? = inconclusive; · = not tested or not shown. Only some compounds are listed: those with a hit (about 2.5% of all), similar ones and a draw of the others.
SMILES,NALP1 inh,MC4R antag cAMP,NALP3 yeast inh,MC4R ag barr,A1 inh,Tb MetRS inh
CCCn1c(N)c(N2CCCCC2)c(=O)n(CC(=O)Nc2ccccc2C)c1=O,37,–,–,–,–,–
CC1CCN(S(=O)(=O)c2ccc(NC(=O)Cn3nnc(-c4ccccc4)n3)cc2)CC1,–,–,–,37,–,–
Cc1ccc(NC(=O)NCCSc2ccc(C)cc2)cc1,–,–,–,8.5,–,–
Cc1ccc(OCCn2cc(/C=C(\C#N)C(=O)NCC3CCCO3)c3ccccc32)cc1C (centres undefined),45.2,–,–,–,–,–
CCc1ccc2[nH]c(=O)c(CN(Cc3ccco3)C(=S)NCC3CCCO3)cc2c1 (centres undefined),38.0,–,–,–,–,–
CC(C)c1ccc(N=C2NN=C(c3cccs3)CS2)cc1,37.5,–,–,–,–,–
CCn1c(C)nc2cc(C(=O)NN=C(C)c3ccc(C#N)cc3)ccc21,·,–,–,–,–,–
COc1cccc(C(=O)O/N=C(\N)Cc2ccc(Cl)cc2)c1,77,–,–,–,–,–
C[C@H](O)[C@@H]1C(=O)N2CCc3ccc(-c4ccccc4)cc3[C@@H]2C[C@@H]1N(C)C(=O)c1ccco1,·,–,·,–,·,–
Cc1ccc2c(c1)c(N=Nc1ccc([N+](=O)[O-])cc1)c(O)n2C,33,–,–,–,–,–
CC(C)CCNC(=O)NC(=O)CSc1nnc(-c2ccccc2Br)o1,–,–,–,8.4,–,–
CCOC(=O)C1CCCCN1Cc1ccc(F)cc1 (centres undefined),43.4,–,–,–,–,–
NC(N)=Nc1ccc(N=C(N)N)cc1,40,–,·,–,–,–
COc1ccc(Cn2cc(CN3CCOCC3)nn2)cc1,·,·,·,·,·,–
O=C(O)CCn1c(-c2ccccc2)cc2ccccc21,34,–,–,–,–,–
CCc1cc(-c2[nH]ncc2-c2ccc(OC)cc2)c(O)cc1O,–,–,–,–,–,–
CCOc1ccccc1CN1CCN(CCCc2ccccc2)CC1CCO (centres undefined),–,–,–,–,–,–
CCSc1nnc(NC(=O)c2csc(C)c2)s1,–,–,–,–,–,–
CSCCC(NC(=O)COc1ccccc1)C(=O)NCC1COc2ccccc2O1 (centres undefined),–,–,–,–,–,–
Cn1nc(C(=O)OCC(=O)Nc2ccc(SC(F)F)cc2)c2ccccc2c1=O,·,–,–,–,–,–
CSc1nc2nc(C(F)(F)F)cc(-c3ccccc3)n2n1,–,–,–,–,–,–
COc1ccc(NC(=O)CO/N=C/C(=O)Nc2ccccc2C)c([N+](=O)[O-])c1,·,–,–,–,–,–
C/C(=N\Nc1nc2ccccc2[nH]1)c1ccc([N+](=O)[O-])cc1,·,–,–,9.5,–,–
Cc1ccc(NC(=O)Nc2nnc(Cc3ccc([N+](=O)[O-])cc3)s2)cc1,–,–,–,9.3,–,–
CC(=O)Nc1nc(CC(C)C)cc2c1c(=O)oc1ccccc12,28.0,–,–,–,–,–
SMILES,NALP1 inh,MC4R antag cAMP,NALP3 yeast inh,MC4R ag barr,A1 inh,Tb MetRS inh
Cc1ccc2c(CC(=O)OCc3cc(=O)n4c(n3)sc3ccccc34)coc2c1,–,–,–,–,–,–
Cc1ccc(CSCCC(=O)NCCc2ccc(Cl)cc2)cc1,–,–,–,8.6,–,–
CCN1CCN(CCNC(=O)c2ccc(/C=C3/Sc4ccccc4N(Cc4ccccc4C)C3=O)cc2)CC1,–,–,·,8.9,·,–
Cc1cc(C)cc(N=Cc2c(O)c3ccccc3oc2=O)c1,–,–,–,–,10,–
C=CCn1c(SCC(=O)Nc2cc(C)on2)nc2sc3c(c2c1=O)CCCC3,–,–,–,–,–,–
COc1cc(CCC(=O)Nc2cc(S(=O)(=O)N3CCOCC3)ccc2OC(C)C)cc(OC)c1OC,·,–,·,–,·,–
CCN(CC)S(=O)(=O)c1cnccc1N1CCN(c2cccc(Cl)c2)CC1,53.5,–,–,–,–,–
O=C(Nc1ccccc1O)c1cccc(S(=O)(=O)Nc2ccccc2O)c1,·,–,–,–,–,6.3
COCC(C)n1c(C)cc(C(=O)COc2ccc(N(C)S(=O)(=O)c3ccc(NC(C)=O)cc3)cc2)c1C (centres undefined),·,–,–,–,·,–
Cc1ccc2nc(SCC(=O)Nc3cccc([N+](=O)[O-])c3)[nH]c2c1,–,–,–,–,–,72
Cc1noc(/C=C/c2ccccn2)c1[N+](=O)[O-],41,–,–,–,–,–
CC(=O)Nc1ccc(S(=O)(=O)N2CCC(C(=O)NCc3ccncc3)CC2)cc1,–,–,–,–,–,–
CN(C)c1ccc(C2Nc3cccc4cccc(c34)N2)cc1,39,–,–,–,–,–
CCN1C(=O)C(CC(=O)Nc2ccc(OC)cc2)N(CCN2CCOCC2)C1=S (centres undefined),–,–,–,–,–,–
CCn1c(SCC(=O)NCCc2ccccc2)nc2c([nH]c3ccccc32)c1=O,–,–,–,–,–,–
COc1ccc(OC)c(NC(=O)C2COc3ccccc3O2)c1 (centres undefined),–,–,–,–,–,–
CCOc1ccc(-c2cc(C(=O)Nc3ccc(F)cc3)[nH]n2)c(C)c1,·,–,·,–,·,–
CCC1CCCN1Cn1cnc2c([nH]c3ccc(C)cc32)c1=O (centres undefined),–,–,–,–,–,–
COc1ccc(C2=NN(C(=O)CSc3nccn3C)C(c3ccco3)C2)cc1 (centres undefined),·,–,–,–,–,–
CN(Cc1ccccc1)C(=O)CCC1CCN(S(C)(=O)=O)CC1,–,–,–,–,–,–
O=C(CN1CCC(Cc2ccccc2)CC1)NC(=O)NCc1ccccc1,–,–,–,9.6,–,–
CC#CCN(Cc1ccco1)C(=O)C1CCC(=O)N(CCc2cccc(F)c2)C1 (centres undefined),·,–,·,–,·,–
Cc1onc(-c2ccccc2Cl)c1C(=O)NNC(=O)c1ccc(F)cc1,–,–,–,–,–,–
O=[N+]([O-])c1cc(C(F)(F)F)ccc1NCCc1c[nH]c2ccccc12,–,–,–,–,–,–
O=C(CN1C(=O)NC2(CCCC2)C1=O)Nc1ccc(F)c([N+](=O)[O-])c1,–,–,–,–,–,–

# Screening data: PubChem, several laboratories
